Source: ChEMBL document CHEMBL1141604, “Benzenesulfonamide indole inhibitors of cytosolic phospholipase A2alpha: optimization of in vitro potency and rat pharmacokinetics for oral efficacy” (Bioorg Med Chem, 2008)
pIC50, pKd: −log10 of the molar value.

Legend:
[1] = Oral bioavailability in Beagle dog at 5 mg/kg administered through MC/TW formulation; type: ADME, organism-based, Canis lupus familiaris; conditions: in vivo
Outline: (§1)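 Fasted male Beagle dogs (n = 3) dosed orally in MC/TW or Phosal formulation, volume 4 or 6 mL/kg. Saphenous plasma collected over 24 h and measured by LC/MS/MS. F calculated as the dose-normalized oral/iv AUC ratio against 2 mg/kg iv.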

Ovis aries [2] = experiment: Effect on Ascaris suum-induced early phase-bronchoconstriction in naturally sensitized sheep model assessed as increase in specific lung resistance at 3 mg/kg, po bid for 2 days; type: functional
Outline: (§2)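 Naturally sensitized sheep challenged via the airways with Ascaris suum antigen. Pulmonary resistance recorded breath by breath using the esophageal balloon technique. Oral doses given in Phosal stock diluted with water, 0.25 mL/kg. Dosing BID before challenge and on challenge day, 2 h before and 8 h after. Early and late responses expressed as mean maximum % increase in specific lung resistance, compared with each sheep's historical control.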

Ovis aries [3] = experiment: Effect on Ascaris suum-induced early phase-bronchoconstriction in naturally sensitized sheep model assessed as increase in specific lung resistance at 10 mg/kg, iv bid for 1 day; type: functional
Ovis aries [4] = experiment: Effect on Ascaris suum-induced early phase-bronchoconstriction in naturally sensitized sheep model assessed as increase in specific lung resistance at 1 mg/kg, po bid for 5 days; type: functional; outline: as §2
[5] = Selectivity for human cPLA2-alpha over COX1
Ovis aries [6] = experiment: Effect on Ascaris suum-induced late phase-bronchoconstriction in naturally sensitized sheep model assessed as increase in specific lung resistance at 10 mg/kg, iv bid for 1 day; type: functional
Ovis aries [7] = experiment: Effect on Ascaris suum-induced late phase-bronchoconstriction in naturally sensitized sheep model assessed as increase in specific lung resistance at 1 mg/kg, po bid for 5 days; type: functional; outline: as §2
[8] = Oral bioavailability in Beagle dog at 5 mg/kg administered through Phosal formulation; type: ADME, organism-based, Canis lupus familiaris; conditions: in vivo; outline: as §1
[9] = Clearance in Beagle dog at 2 mg/kg, iv; type: ADME, organism-based, Canis lupus familiaris; parameters: dose 2 mg/kg, route intravenous; conditions: in vivo
Outline: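 Male Beagle dogs, 8.5–13.0 kg, n = 3, fasted overnight, given 2 mg/kg iv in 20% DMSO/80% PEG-200. Saphenous blood sampled over 24 h and plasma acidified to about pH 4. Analysed by LC/MS/MS with internal standard. Clearance by non-compartmental methods.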

Blood [10] = experiment: Inhibition of LTB4 production in human whole blood assay; type: functional, tissue-based
Outline: (§3)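 Heparinized blood from healthy male volunteers (3 donors). Aliquots preincubated 15 min at 37 °C with compound in DMSO, then stimulated 15 min with 30 µM A23187 (final). Reaction stopped with 20 mM EDTA; plasma proteins precipitated with cold methanol. TXB2, LTB4, PGE2 and PGF2α measured by immunoassay kit; IC50 derived.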

Rattus norvegicus [11] = experiment: Antiinflammatory activity against carrageenan-induced paw edema in Sprague-Dawley rat decrease in paw volume at 10 mg/kg, po administered through MC/TW formulation; type: functional; parameters: scale not given: the % may be the effect or the level left
Outline: (§4)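 Male Sprague-Dawley rats, 190–250 g, n = 10 per group, housed 1 week beforehand. Left hind paw volume measured by plethysmometer before oral dosing in Phosal or MC/TW (0.5% methylcellulose, 2% Tween 80) vehicle. Two hours after dosing, 60 µL of 1% carrageenan in saline injected subplantar. Paw volume remeasured 3 h later; percent inhibition of swelling calculated versus vehicle.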

[12] = molecular target: T1, Prostaglandin G/H synthase 2 (Homo sapiens) (UniProt P35354); experiment: Inhibition of COX2 at 100 uM
T1 sequence (whole entry): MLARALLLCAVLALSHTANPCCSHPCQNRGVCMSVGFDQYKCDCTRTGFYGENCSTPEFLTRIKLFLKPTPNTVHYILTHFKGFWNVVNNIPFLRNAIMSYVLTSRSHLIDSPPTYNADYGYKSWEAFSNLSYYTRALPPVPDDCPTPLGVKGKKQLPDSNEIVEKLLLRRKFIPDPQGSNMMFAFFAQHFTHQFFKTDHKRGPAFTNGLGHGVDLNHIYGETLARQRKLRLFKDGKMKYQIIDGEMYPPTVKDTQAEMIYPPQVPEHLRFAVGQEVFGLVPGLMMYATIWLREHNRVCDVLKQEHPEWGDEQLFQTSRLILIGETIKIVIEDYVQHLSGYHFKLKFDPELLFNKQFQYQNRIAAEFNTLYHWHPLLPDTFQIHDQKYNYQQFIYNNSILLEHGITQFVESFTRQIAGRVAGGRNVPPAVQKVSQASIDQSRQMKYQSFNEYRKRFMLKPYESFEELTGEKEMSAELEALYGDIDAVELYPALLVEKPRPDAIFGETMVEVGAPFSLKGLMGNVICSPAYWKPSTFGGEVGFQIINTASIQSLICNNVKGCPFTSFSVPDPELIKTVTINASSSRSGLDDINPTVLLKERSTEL

[13] = Inhibition of cPLA2-alpha in Sprague-Dawley rat whole blood assay in presence of A23187; type: tissue-based
Outline: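 Heparinized blood from male Sprague-Dawley rats, taken by cardiac puncture. Preincubated 15 min at 37 °C with compound in DMSO, then stimulated 10 min at 37 °C with 5 µM A23187 (final). Stopped with 20 mM EDTA; plasma precipitated with cold methanol at −80 °C. TXB2 measured by immunoassay; IC50 values averaged from at least two independent runs.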

[14] = Binding affinity at human cPLA2-alpha by isothermal calorimetry
Outline: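 ITC at 30 °C. Purified human cPLA2α dialyzed into 50 mM Hepes pH 7.4, 0.3 mM EDTA, 1 mM CaCl2, 300 mM KCl. Cell held 2.5 µM protein with 1% DMSO and 940 µM Triton X-100. Syringe held 78.5 µM compound in matching buffer; twenty 10 µL injections. Buffer-only titration subtracted as background; single-site fit gave Kd and stoichiometry.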

Blood [15] = experiment: Inhibition of PGE2 production in human whole blood assay; type: functional, tissue-based; outline: as §3
Rattus norvegicus [16] = experiment: Antiinflammatory activity against carrageenan-induced paw edema in Sprague-Dawley rat decrease in paw volume at 25 mg/kg, po administered through MC/TW formulation; type: functional; parameters: scale not given: the % may be the effect or the level left; outline: as §4
Rattus norvegicus [17] = experiment: Antiinflammatory activity against carrageenan-induced paw edema in Sprague-Dawley rat administered through MC/TW formulation; type: functional; outline: as §4
[18] = Selectivity for human cPLA2-alpha over COX2
[19] = Inhibition of human cPLA2-alpha assessed as cleavage of 7-hydroxycoumarinyl-gamma-linolenate
Outline: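 Substrate 90 µM GLU with 120 µM DTPC. Compounds in DMSO tested in duplicate. Fluorescence (ex 355/em 460 nm) read every 4 min for 84 min; inhibition from slope. IC50 averaged from at least two independent runs.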

[20] = Oral bioavailability in Sprague-Dawley rat at 25 mg/kg administered through Phosal formulation; type: ADME, organism-based; conditions: in vivo
Outline: (§5)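 Overnight-fasted male Sprague-Dawley rats (n = 3) gavaged in MC/TW or Phosal vehicle; compound at 37.5 mg/mL, diluted with water, dosed at 4 mL/kg. Jugular blood taken over 24 h; plasma analysed by LC/MS/MS. F calculated as the dose-normalized oral/iv AUC ratio, iv reference 2 mg/kg.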

Blood [21] = experiment: Inhibition of PGF2-alpha production in human whole blood assay; type: functional, tissue-based; outline: as §3
[22] = Clearance in Sprague-Dawley rat at 2 mg/kg, iv; type: ADME, organism-based; parameters: dose 2 mg/kg, route intravenous; conditions: in vivo
Outline: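 Male Sprague-Dawley rats, 200–300 g, n = 3, given a single 2 mg/kg tail-vein bolus in 50% PEG-400/50% DMSO. Blood drawn via jugular cannula over 24 h and plasma acidified with HCl. Plasma levels measured by LC/MS/MS after acetonitrile precipitation with internal standard; quantitation limit 5 ng/mL. Clearance from non-compartmental analysis.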

[23] = Oral bioavailability in Sprague-Dawley rat at 25 mg/kg administered through MC/TW formulation; type: ADME, organism-based; conditions: in vivo; outline: as §5
Blood [24] = experiment: Inhibition of TXB2 production in human whole blood assay; type: functional, tissue-based; outline: as §3
Ovis aries [25] = experiment: Effect on Ascaris suum-induced late phase-bronchoconstriction in naturally sensitized sheep model assessed as increase in specific lung resistance at 3 mg/kg, po bid for 2 days; type: functional; outline: as §2
[26] = molecular target: Prostaglandin G/H synthase 1 (Homo sapiens) (UniProt P23219); experiment: Inhibition of COX1 at 100 uM
Rattus norvegicus [27] = experiment: Antiinflammatory activity against carrageenan-induced paw edema in Sprague-Dawley rat assessed as decrease in paw volume at 25 mg/kg, po administered through Phosal formulation; type: functional; parameters: scale not given: the % may be the effect or the level left; outline: as §4

Sequence of Prostaglandin G/H synthase 1 (Homo sapiens) (P23219 whole entry): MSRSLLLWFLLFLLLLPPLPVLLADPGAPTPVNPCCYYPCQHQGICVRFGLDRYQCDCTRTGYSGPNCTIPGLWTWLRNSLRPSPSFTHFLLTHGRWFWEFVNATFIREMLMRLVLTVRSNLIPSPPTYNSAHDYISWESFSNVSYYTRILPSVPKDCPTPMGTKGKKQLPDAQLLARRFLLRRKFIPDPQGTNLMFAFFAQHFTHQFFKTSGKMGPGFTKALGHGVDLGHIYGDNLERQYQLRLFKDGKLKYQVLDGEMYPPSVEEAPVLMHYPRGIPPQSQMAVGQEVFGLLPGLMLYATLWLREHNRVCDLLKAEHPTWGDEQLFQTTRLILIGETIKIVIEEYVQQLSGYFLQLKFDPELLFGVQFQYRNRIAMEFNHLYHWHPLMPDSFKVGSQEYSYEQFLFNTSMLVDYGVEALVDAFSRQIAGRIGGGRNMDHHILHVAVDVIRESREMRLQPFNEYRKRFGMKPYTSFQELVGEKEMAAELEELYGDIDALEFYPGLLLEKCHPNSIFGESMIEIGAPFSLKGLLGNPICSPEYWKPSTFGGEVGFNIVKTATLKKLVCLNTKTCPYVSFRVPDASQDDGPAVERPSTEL

O=C(O)c1ccc(CCCc2c(CCNS(=O)(=O)c3c(F)cccc3C(F)(F)F)n(C(c3ccccc3)c3ccccc3)c3ccc(Cl)cc23)cc1
bioavailability [1]: 16%
Activity (Ovis aries [2]): 379%
Activity (Ovis aries [3]): 346%
Activity (Ovis aries [4]): 431%
Selectivity ratio [5]: > 1000
Activity (Ovis aries [6]): 29%
Activity (Ovis aries [7]): 68%
bioavailability [8]: 13%
clearance [9]: 1.4 mL/min/kg
pIC50 (Blood [10]): 7.09
Activity (Rattus norvegicus [11]): 34%
inhibition [12]: 9.9%
pIC50 [13]: 7.00
pKd [14]: 7.10
pIC50 (Blood [15]): 7.22
Activity (Rattus norvegicus [16]): 44%
ED50 (Rattus norvegicus [17]): < 10 mg/kg
Selectivity ratio [18]: > 1000
pIC50 [19]: 7.19
bioavailability [20]: 5%
pIC50 (Blood [21]): 6.96
clearance [22]: 14 mL/min/kg
bioavailability [23]: 13%
pIC50 (Blood [24]): 6.92
Activity (Ovis aries [25]): 29%
inhibition [26]: 45%
Activity (Rattus norvegicus [27]): 16%
